pEC50: −log10 of the molar value. Where “and” joins values, the source holds several entries; their conditions need not be identical. Equal values may be shown once. One block for each molecule: values may come before it. Calls of active or inactive are those of the source. The rule behind the calls is not given here.
What was measured:
[1] = target: T1, Peroxisome proliferator-activated receptor alpha (Homo sapiens) (UniProt Q07869); assay: Agonist activity at PPARalpha expressed in HEK293 cells by measuring Gal4 luciferase reporter activity relative to (S)-2- {2-[1-Ethyl-3-(4-trifluoromethoxyphenyl)ureido] indan-5-ylsulfanyl}-2- methylpropionic acid; format: functional, cell-based
T1 sequence (whole entry): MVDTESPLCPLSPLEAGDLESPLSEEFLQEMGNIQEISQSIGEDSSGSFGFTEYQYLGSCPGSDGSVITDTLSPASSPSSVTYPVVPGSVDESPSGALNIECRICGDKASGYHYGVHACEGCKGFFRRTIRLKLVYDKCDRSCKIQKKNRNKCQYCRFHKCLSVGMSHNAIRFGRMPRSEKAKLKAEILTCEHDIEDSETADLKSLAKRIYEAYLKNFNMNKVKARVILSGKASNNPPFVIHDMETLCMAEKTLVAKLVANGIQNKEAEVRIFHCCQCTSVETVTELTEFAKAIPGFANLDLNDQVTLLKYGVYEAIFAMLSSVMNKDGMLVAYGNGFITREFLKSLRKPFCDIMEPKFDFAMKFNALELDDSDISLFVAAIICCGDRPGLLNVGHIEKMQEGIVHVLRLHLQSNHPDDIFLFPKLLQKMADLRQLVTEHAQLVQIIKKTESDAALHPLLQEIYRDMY
In short: (§1)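 HEK293 cells grown in DMEM/F-12 with 10% FBS and glutamine, cotransfected with a PPARα ligand-binding domain-Gal4 chimera and a Gal4-luciferase reporter. Next day switched to 5% charcoal-treated FBS medium, replated after 6 h at 50 000 cells/well, and cultured overnight. Compound or vehicle (0.1% DMSO) added for 24 h at 37 °C. Luciferase read by Steady-Glo; percent efficacy given relative to a reference PPARα agonist.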

[2] = target: T2, Peroxisome proliferator-activated receptor alpha (Homo sapiens, UniProt Q07869); assay: Agonist activity at PPARalpha expressed in HEK293 cells by measuring Gal4 luciferase reporter activity; format: functional, cell-based; in short: as §1
T2 sequence (Q07869 whole entry): T1 sequence (whole entry)

[3] = target: T3, Peroxisome proliferator-activated receptor delta (Homo sapiens, UniProt Q03181); assay: Agonist activity at PPARdelta expressed in HEK293 cells by measuring Gal4 luciferase reporter activity; format: functional, cell-based
T3 sequence (Q03181 whole entry): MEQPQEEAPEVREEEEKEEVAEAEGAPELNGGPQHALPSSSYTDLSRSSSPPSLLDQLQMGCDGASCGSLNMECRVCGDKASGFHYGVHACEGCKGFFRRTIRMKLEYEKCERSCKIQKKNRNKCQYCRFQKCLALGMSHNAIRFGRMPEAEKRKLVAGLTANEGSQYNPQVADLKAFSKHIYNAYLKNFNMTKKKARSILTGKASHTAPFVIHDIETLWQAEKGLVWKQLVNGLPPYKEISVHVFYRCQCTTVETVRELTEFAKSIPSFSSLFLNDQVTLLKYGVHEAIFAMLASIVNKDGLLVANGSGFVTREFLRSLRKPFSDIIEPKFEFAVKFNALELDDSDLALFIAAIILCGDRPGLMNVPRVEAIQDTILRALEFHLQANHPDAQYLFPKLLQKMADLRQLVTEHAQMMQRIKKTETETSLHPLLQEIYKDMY

[4] = target: Retinoic acid receptor (Homo sapiens) (UniProt P13631+P10826+P10276); assay: Effect on RAR; format: protein assay
[5] = Half life in rat at 3 mg/kg; format: ADME, organism-based; parameters: dose 3 mg/kg; conditions: in vivo
In short: (§2)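 Rats given 3 mg/kg; IV formulation was a solution in 10% w/v Solutol in 5% dextrose in water (D5W). Blood was drawn by orbital sinus puncture into heparinized tubes. Plasma was protein-precipitated with acetonitrile containing internal standard, centrifuged at 5000g for 3 min and analysed by LC-MS-MS against plasma calibration standards.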

Mus musculus [6] = assay: Effect on lipid homeostasis in C57BL/6J Lepob mouse assessed as decrease in serum triglyceride levels at 1 mg/kg, po after 11 days; format: functional; parameters: scale not given: the % may be the effect or the level left
In short: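 Seven-week-old female ob/ob (C57BL/6J-Lepob) mice were dosed orally with a 0.5% methylcellulose suspension for 11 days. Serum TG, glucose and FFA were taken under fed conditions and measured on a COBAS Mira Plus analyzer, and liver was weighed. Mean ± SEM, n = 8; one-way ANOVA with Dunnett's test vs vehicle.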

Mus musculus [7] = assay: Effect on lipid homeostasis in human apoA1 transgenic mouse assessed as increase in HDL-C levels at 3 mg/kg, po after 7 days; format: functional
In short: (§3)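 Male human apoA1 transgenic mice were given 3 mg/kg orally as a 0.5% methylcellulose suspension for 7 days. Serum HDL-C, triglyceride and free fatty acids were sampled under fed conditions and measured on a COBAS Mira Plus analyzer. n = 8/group; one-way ANOVA with Dunnett's test vs vehicle control.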

Rattus norvegicus [8] = assay: Decrease in serum LDL-C levels in hypercholesterolemic Sprague-Dawley rat at 0.1 to 3 mg/kg/day, po after 8 days; format: functional, organism-based
In short: (§4)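 Male Sprague-Dawley rats (275-325 g) were fed a high-cholesterol atherogenic diet for 6 days before and throughout treatment; lean controls got normal chow plus vehicle. Drug in 0.5% Methocel was given orally at 10 mL/kg once daily for 8 days. On day 9, retro-orbital blood was taken under CO2/O2 anesthesia and serum lipids measured on a COBAS analyzer. n = 8/group; one-way ANOVA with Dunnett's test.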

[9] = AUC in rat at 3 mg/kg; format: ADME, organism-based; parameters: dose 3 mg/kg; conditions: plasma
[10] = Clearance in rat at 3 mg/kg; format: ADME, organism-based; parameters: dose 3 mg/kg; conditions: in vivo; in short: as §2
[11] = target: T4, Bile acid receptor (Homo sapiens) (UniProt Q96RI1); assay: Effect on FXR
T4 sequence (whole entry): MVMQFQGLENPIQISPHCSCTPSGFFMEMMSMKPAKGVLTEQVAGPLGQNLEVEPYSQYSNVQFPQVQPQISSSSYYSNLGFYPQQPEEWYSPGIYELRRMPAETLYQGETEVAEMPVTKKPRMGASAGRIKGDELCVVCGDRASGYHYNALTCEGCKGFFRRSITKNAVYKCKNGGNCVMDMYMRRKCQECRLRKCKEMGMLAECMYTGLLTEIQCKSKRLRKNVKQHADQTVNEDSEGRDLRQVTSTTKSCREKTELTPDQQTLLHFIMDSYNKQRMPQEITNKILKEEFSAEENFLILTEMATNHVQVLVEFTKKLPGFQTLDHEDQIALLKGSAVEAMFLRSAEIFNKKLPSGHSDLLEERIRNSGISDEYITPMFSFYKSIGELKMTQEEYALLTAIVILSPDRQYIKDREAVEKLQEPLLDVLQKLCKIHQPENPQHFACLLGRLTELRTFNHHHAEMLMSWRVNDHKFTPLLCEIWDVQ

[12] = Tmax in rat at 3 mg/kg, po; format: ADME, organism-based; parameters: dose 3 mg/kg, route oral; conditions: in vivo
In short: (§5)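 Heparinized orbital-sinus blood was collected; plasma was precipitated with acetonitrile plus internal standard and quantified by LC-MS-MS using calibration standards prepared in plasma.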

[13] = target: T5, Peroxisome proliferator-activated receptor alpha (Mus musculus, UniProt P23204); assay: Efficacy on PPARalpha in mouse by HD assay
T5 sequence (P23204 whole entry): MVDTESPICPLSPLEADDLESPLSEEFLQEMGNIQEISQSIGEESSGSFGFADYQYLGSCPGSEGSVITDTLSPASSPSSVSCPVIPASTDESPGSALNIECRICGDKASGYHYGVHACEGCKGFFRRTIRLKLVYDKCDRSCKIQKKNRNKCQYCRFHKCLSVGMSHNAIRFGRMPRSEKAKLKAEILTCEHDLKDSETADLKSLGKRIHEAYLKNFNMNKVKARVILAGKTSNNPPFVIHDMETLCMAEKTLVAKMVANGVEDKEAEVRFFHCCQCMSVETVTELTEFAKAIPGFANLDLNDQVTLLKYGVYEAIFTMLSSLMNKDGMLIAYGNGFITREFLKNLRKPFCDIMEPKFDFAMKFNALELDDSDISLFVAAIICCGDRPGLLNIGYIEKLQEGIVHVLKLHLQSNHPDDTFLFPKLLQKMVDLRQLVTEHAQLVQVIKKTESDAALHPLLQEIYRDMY

[14] = Cmax in rat at 3 mg/kg, po; format: ADME, organism-based; parameters: dose 3 mg/kg, route oral; conditions: in vivo; in short: as §5
Rattus norvegicus [15] = assay: Increase in serum HDL-C levels in hypercholesterolemic Sprague-Dawley rat at 0.1 to 3 mg/kg/day, po after 8 days; format: functional, organism-based; in short: as §4
[16] = target: T6, Peroxisome proliferator-activated receptor gamma (Homo sapiens, UniProt P37231); assay: Agonist activity at PPARgamma expressed in HEK293 cells by measuring Gal4 luciferase reporter activity; format: functional, cell-based
T6 sequence (P37231 whole entry): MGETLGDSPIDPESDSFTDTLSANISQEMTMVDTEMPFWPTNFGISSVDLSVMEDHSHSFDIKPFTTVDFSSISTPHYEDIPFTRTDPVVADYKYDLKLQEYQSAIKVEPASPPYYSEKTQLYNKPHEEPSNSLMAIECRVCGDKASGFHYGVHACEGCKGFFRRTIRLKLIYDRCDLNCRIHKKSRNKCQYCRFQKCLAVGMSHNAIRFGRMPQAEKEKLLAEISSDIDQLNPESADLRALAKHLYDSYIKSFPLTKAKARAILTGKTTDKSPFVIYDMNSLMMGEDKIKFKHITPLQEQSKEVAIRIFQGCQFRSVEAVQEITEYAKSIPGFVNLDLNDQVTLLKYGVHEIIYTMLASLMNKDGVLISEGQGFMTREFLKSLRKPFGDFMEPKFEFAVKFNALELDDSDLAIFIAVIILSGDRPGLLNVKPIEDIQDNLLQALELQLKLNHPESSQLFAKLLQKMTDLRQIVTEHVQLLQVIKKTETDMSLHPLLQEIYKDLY

Mus musculus [17] = assay: Effect on lipid homeostasis in human apoA1 transgenic mouse assessed as decrease in triglyceride level at 3 mg/kg, po after 7 days; format: functional; parameters: scale not given: the % may be the effect or the level left; in short: as §3
Mus musculus [18] = assay: Effect on lipid homeostasis in human apoA1 transgenic mouse assessed as decrease in free fatty acid levels at 3 mg/kg, po after 7 days; format: functional; parameters: scale not given: the % may be the effect or the level left; in short: as §3
[19] = target: Retinoid X receptor (Homo sapiens) (UniProt P28702+P48443+P19793); assay: Effect on RXR; format: protein assay
[20] = Bioavailability in rat at 3 mg/kg, po; format: ADME, organism-based; conditions: in vivo; in short: as §5
[21] = target: Liver X receptor (Homo sapiens) (UniProt Q13133+P55055); assay: Effect on LXR; format: protein assay
Homo sapiens = organism: Homo sapiens; assay: Selectivity for PPARdelta over PPARalpha

Sequence of Retinoid X receptor (Homo sapiens) (P19793 whole entry, looked up): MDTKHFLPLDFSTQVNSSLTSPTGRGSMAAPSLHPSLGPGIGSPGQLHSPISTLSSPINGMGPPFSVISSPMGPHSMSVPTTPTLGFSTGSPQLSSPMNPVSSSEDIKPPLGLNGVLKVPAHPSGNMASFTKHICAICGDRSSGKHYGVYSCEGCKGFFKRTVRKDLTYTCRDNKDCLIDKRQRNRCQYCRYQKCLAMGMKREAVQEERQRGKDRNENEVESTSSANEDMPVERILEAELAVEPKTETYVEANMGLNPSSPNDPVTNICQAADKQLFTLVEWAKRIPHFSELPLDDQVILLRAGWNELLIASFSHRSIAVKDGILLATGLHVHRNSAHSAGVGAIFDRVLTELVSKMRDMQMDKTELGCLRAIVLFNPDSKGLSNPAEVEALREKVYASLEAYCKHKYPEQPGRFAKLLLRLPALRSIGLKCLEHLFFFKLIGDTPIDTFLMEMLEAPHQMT
Sequence of Retinoid X receptor (Homo sapiens) (P28702 whole entry, looked up): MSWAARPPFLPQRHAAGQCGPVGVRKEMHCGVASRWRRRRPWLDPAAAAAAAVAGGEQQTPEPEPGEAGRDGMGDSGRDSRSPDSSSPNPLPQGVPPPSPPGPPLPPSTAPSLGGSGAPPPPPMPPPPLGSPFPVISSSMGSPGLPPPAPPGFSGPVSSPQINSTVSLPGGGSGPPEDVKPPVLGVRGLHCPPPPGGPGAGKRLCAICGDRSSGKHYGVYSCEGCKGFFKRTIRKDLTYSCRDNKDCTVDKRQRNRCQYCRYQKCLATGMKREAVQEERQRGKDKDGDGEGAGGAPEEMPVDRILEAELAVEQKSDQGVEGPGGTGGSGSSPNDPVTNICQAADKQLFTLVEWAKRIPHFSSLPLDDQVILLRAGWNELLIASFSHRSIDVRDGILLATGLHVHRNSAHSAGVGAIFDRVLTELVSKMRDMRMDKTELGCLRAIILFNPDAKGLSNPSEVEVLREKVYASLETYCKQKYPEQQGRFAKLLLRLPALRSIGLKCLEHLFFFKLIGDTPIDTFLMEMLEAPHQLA
Sequence of Retinoid X receptor (Homo sapiens) (P48443 whole entry, looked up): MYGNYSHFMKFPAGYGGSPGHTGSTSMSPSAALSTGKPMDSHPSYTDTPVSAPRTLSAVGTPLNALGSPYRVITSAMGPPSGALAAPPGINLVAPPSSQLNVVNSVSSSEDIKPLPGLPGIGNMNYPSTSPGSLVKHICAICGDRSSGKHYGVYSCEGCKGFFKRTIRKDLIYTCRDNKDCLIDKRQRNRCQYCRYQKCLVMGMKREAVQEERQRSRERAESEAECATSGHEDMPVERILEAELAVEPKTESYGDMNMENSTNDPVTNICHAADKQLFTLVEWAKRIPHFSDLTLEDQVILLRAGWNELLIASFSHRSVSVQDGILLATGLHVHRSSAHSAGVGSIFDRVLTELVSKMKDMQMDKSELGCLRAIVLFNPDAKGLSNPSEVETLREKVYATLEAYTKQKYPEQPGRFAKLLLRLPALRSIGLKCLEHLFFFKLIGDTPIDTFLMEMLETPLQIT
Sequence of Retinoic acid receptor (Homo sapiens) (P10276 whole entry, looked up): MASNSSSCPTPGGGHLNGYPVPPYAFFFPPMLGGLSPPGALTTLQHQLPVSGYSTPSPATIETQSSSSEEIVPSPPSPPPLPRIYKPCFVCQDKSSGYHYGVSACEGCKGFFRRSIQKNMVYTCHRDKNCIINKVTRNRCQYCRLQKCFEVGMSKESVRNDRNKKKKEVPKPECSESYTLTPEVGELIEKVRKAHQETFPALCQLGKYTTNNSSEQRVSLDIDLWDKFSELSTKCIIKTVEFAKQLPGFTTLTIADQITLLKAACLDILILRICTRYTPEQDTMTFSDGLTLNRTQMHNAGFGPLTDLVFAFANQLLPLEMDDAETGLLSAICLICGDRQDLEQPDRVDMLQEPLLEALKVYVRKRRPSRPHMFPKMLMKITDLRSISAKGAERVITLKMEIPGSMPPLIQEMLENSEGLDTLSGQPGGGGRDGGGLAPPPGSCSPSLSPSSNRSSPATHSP
Sequence of Retinoic acid receptor (Homo sapiens) (P10826 whole entry, looked up): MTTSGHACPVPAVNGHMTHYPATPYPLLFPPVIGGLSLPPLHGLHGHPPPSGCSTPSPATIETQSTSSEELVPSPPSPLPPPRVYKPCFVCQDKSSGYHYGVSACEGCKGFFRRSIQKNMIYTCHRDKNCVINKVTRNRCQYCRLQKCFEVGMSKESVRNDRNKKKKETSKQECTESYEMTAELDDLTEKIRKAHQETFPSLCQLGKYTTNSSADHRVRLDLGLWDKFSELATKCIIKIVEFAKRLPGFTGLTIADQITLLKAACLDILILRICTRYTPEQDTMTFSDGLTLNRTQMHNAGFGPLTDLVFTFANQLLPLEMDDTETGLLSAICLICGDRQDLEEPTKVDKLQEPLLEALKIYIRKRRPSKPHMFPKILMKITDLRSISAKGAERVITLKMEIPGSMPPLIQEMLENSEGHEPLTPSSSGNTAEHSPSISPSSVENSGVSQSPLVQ
Sequence of Retinoic acid receptor (Homo sapiens) (P13631 whole entry, looked up): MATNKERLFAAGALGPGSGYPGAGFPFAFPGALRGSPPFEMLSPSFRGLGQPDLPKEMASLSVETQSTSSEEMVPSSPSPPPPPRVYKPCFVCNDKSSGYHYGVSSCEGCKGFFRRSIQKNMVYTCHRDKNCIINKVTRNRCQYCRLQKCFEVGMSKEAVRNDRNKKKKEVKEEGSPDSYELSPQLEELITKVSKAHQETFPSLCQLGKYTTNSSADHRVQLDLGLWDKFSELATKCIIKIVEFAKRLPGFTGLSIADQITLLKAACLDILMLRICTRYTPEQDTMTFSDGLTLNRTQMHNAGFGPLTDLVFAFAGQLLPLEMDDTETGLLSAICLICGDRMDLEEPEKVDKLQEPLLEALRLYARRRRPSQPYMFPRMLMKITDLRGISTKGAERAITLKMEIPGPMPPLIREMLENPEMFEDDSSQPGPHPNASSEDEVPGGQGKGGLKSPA

pEC50 [2]: 7.10
Activity [1]: 51%
pEC50 [3]: 8.22
SMILES: Cc1cc(SCc2nc(-c3ccc(C(F)(F)F)cc3)ns2)ccc1OC(C)(C)C(=O)O

Activity [1]: 38%
SMILES: Cc1cc(SCc2nsc(-c3ccc(C(F)(F)F)cc3)n2)ccc1OC(C)(C)C(=O)O

Activity [4]: inactive
half-life [5]: 5.3 h
AUC [9]: 22000 ng·h/mL
clearance [10]: 2.2 mL/min/kg
Activity [11]: inactive
Tmax [12]: 0.8 h
pEC50 [13]: 6.90
Cmax [14]: 6680 ng/mL
pEC50 [16]: < 5.52
Activity [1]: 44%
Activity [19]: inactive
bioavailability [20]: 96%
Activity [21]: inactive
SMILES: Cc1cc(SCc2nc(-c3ccc(OC(F)(F)F)cc3)ns2)ccc1OC(C)(C)C(=O)O
Activity (Mus musculus [6]): 80% and 98.9 mg/dl
Activity (Mus musculus [7]): 74%
Activity (Rattus norvegicus [8]): Active
Activity (Rattus norvegicus [15]): Active
Activity (Mus musculus [17]): 85%
Activity (Mus musculus [18]): 31%

pEC50 [16]: < 5.52
Activity [1]: 47%
SMILES: Cc1cc(SCc2nsc(-c3ccc(OC(F)(F)F)cc3)n2)ccc1OC(C)(C)C(=O)O

Activity [1]: 64%
SMILES: Cc1cc(SCc2nc(-c3ccc(C(C)(C)C)cc3)ns2)ccc1OC(C)(C)C(=O)O

Activity [1]: 71%
SMILES: Cc1cc(OCc2nc(-c3ccc(C(F)(F)F)cc3)ns2)ccc1OC(C)(C)C(=O)O

More lines, now with the values behind:

SMILES: Cc1cc(SCc2nc(-c3ccc(OC(F)(F)F)cc3)ns2)ccc1OC1(C(=O)O)CCCC1
Activity [1]: 31%

SMILES: Cc1cc(OCc2nc(-c3ccc(OC(F)(F)F)cc3)ns2)ccc1OC(C)(C)C(=O)O
Activity [1]: 80%
pEC50 [3]: 7.92

SMILES: Cc1cc(SCc2nc(-c3ccc(C(F)(F)F)cc3)ns2)ccc1OCC(=O)O
Selectivity ratio (Homo sapiens): 47
pEC50 [16]: < 5.52
Activity [1]: 42%

SMILES: Cc1cc(SCc2nc(-c3ccc(Cl)cc3)ns2)ccc1OC(C)(C)C(=O)O
Activity [1]: 38%

From ChEMBL document CHEMBL1148700, “Synthesis and identification of [1,2,4]thiadiazole derivatives as a new series of potent and orally active dual agonists of peroxisome proliferator-activated receptors alpha and delta” (J Med Chem, 2007)
